Results on ten compounds are retold here after ChEMBL document CHEMBL3108721, “4,4'-Unsymmetrically substituted 3,3'-biphenyl alpha helical proteomimetics as potential coactivator binding inhibitors” (Bioorg Med Chem, 2014).

In series [1] the target is T1, Estrogen receptor (Homo sapiens) (UniProt P03372).
T1 sequence (whole entry): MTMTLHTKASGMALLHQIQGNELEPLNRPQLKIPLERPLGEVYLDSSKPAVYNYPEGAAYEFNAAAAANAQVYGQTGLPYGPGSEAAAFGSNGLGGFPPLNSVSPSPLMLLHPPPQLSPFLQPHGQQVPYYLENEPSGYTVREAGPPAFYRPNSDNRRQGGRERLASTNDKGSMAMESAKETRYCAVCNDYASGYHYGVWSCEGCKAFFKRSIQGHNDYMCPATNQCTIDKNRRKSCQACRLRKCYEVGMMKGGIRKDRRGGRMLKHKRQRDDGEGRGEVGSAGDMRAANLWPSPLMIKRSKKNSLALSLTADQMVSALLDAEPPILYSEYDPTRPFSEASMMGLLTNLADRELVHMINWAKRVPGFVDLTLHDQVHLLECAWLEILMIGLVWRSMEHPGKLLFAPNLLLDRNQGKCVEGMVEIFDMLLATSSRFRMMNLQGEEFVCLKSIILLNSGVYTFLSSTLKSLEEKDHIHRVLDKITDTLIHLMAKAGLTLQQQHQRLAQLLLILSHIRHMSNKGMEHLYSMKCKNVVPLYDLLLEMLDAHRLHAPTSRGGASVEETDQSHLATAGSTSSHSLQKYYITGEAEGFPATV
Kind of series: Inhibition of ER-alpha (unknown origin) transcriptional activity expressed in ER-negative human SKBR3 cells coexpressing ERE assessed as change in reporter gene activity after 40 hrs relative to control. Type of series: cell-based. The arrangement: concentration or dose not given beside the values. The note with it: SK-BR-3. Put shortly:
(§1)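 ER-negative SKBR3 cells cotransfected with 3xERE-TATA-luciferase, RST7-ERα and pCMV-β-gal for normalization. […] Scored as >50% decrease or increase at <20, 20–50 or >50 μM, or <20% change. 4-hydroxytamoxifen as antagonist control. Cell death above 50 μM flagged.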

The target in series [2] is T1, Estrogen receptor (Homo sapiens). Nature of the series: Competitive inhibition of ER-alpha (unknown origin)-GRIP1 interaction expressed in human HepG2 cells assessed as decrease in reporter gene activity at 20 to 50 uM after 40 hrs relative to control. In kind it is cell-based. The arrangement: scale not given: the % may be the effect or the level left. The method, boiled down: (§2)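 HepG2 cells transfected with VP16-ERα, Gal4-DBD-fused GRIP1 LxxLL2 peptide and 5xGal4Luc3 reporter. […] Scored as >50% decrease or increase at <20, 20–50 or >50 μM, or <20% change. 4-hydroxytamoxifen as antagonist control. Cell death and precipitation flagged.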
(In general: In a reporter assay the amount or activity of a reporter protein is the signal.)

For series [3] the target is unchanged. Kind of series: Inhibition of ER-alpha (unknown origin) transcriptional activity expressed in ER-negative human SKBR3 cells coexpressing ERE assessed as change in reporter gene activity after 40 hrs in presence of estradiol relative to control. Type of series: cell-based. Further details: concentration or dose not given beside the values. The note with it: SK-BR-3. Put shortly:
as §1

Series [4] shares this target. Nature of the series: Competitive inhibition of ER-alpha (unknown origin)-GRIP1 interaction expressed in human HepG2 cells assessed as decrease in reporter gene activity at 20 to 50 uM after 40 hrs in presence of estradiol relative to control. In kind it is cell-based. Further details: scale not given: the % may be the effect or the level left. Put shortly:
as §2

Series [5] has the same target. Nature of the series: Inhibition of ER-alpha (unknown origin) transcriptional activity expressed in ER-negative human SKBR3 cells coexpressing ERE assessed as decrease in reporter gene activity at <20 uM after 40 hrs in presence of estradiol relative to control. In kind it is cell-based. Further details: scale not given: the % may be the effect or the level left. The note with it: SK-BR-3. Put shortly:
as §1

Series [6] has the same target. Nature of the series: Inhibition of ER-alpha (unknown origin) transcriptional activity expressed in ER-negative human SKBR3 cells coexpressing ERE assessed as decrease in reporter gene activity at <20 uM after 40 hrs relative to control. Further details: scale not given: the % may be the effect or the level left. Particulars: SK-BR-3. In kind it is cell-based. Put shortly:
as §1

The target is the same in series [7]. Kind of series: Competitive inhibition of ER-alpha (unknown origin)-GRIP1 interaction expressed in human HepG2 cells assessed as decrease in reporter gene activity at <20 uM after 40 hrs in presence of estradiol relative to control. In kind it is cell-based. The arrangement: scale not given: the % may be the effect or the level left. Put shortly: as §2
Series [8] has the same target. Kind of series: Competitive inhibition of ER-alpha (unknown origin)-GRIP1 interaction expressed in human HepG2 cells assessed as decrease in reporter gene activity at <20 uM after 40 hrs relative to control. In kind it is cell-based. Further details: scale not given: the % may be the effect or the level left. Put shortly: as §2
In series [9] the target is T2, Estrogen receptor (Homo sapiens, UniProt P03372).
T2 sequence (P03372 whole entry): T1 sequence (whole entry)
Kind of series: Mixed-type inhibition of ER-alpha (unknown origin) expressed in ER-negative human SKBR3 cells coexpressing ERE using estradiol as substrate. Type of series: cell-based, SK-BR-3.

Series [10] has as its target T2, Estrogen receptor. Nature of the series: Competitive inhibition of ER-alpha (unknown origin) ligand binding pocket expressed in ER-negative human SKBR3 cells coexpressing ERE using estradiol as substrate. In kind it is cell-based, SK-BR-3. The method, boiled down: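 SKBR3 (ER-negative breast cancer) cells were transfected with RST7–ERα, a 3xERE-TATA-luciferase reporter and a pCMV-β-gal normalization control. […] Cells were incubated 40 h, then luciferase reporter activity was read.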

For series [11], the system named is HepG2. Kind of series: Cytotoxicity against human HepG2 cells expressing ER-alpha coexpressing GRIP1 assessed as cell death at >50 uM in presence of estradiol. In kind it is cell-based. The method, boiled down: as §2
The subject of series [12] is HepG2. Nature of the series: Cytotoxicity against human HepG2 cells expressing ER-alpha coexpressing GRIP1 assessed as cell death at >50 uM. In kind it is cell-based. The method, boiled down:
as §2

For series [13], the target named is T1, Estrogen receptor (Homo sapiens). Nature of the series: Inhibition of ER-alpha (unknown origin) transcriptional activity expressed in ER-negative human SKBR3 cells coexpressing ERE assessed as increase in reporter gene activity at >50 uM after 40 hrs relative to control. In kind it is cell-based. The arrangement: scale not given: the % may be the effect or the level left. Particulars: SK-BR-3. The method, boiled down:
as §1

The nature of series [14]: Cytotoxicity against ER-negative human SKBR3 cells expressing ER-alpha coexpressing ERE assessed as cell death at >50 uM in presence of estradiol. Type of series: cell-based. Particulars: sk-br-3. The method, boiled down:
as §1

Series [15] concerns the target T1, Estrogen receptor (Homo sapiens). Nature of the series: Competitive inhibition of ER-alpha (unknown origin)-GRIP1 interaction expressed in human HepG2 cells assessed as change in reporter gene activity after 40 hrs in presence of estradiol relative to control. Further details: concentration or dose not given beside the values. In kind it is cell-based. The method, boiled down:
as §2

The target is the same in series [16]. Kind of series: Competitive inhibition of ER-alpha (unknown origin)-GRIP1 interaction expressed in human HepG2 cells assessed as increase in reporter gene activity at >50 uM after 40 hrs relative to control. In kind it is cell-based. The arrangement: scale not given: the % may be the effect or the level left. The method, boiled down:
as §2

Series [17] in a line: Cytotoxicity against ER-negative human SKBR3 cells expressing ER-alpha coexpressing ERE assessed as cell death at >50 uM. Type of series: cell-based. Particulars: sk-br-3. The method, boiled down:
as §1

In series [18] the target is T1, Estrogen receptor (Homo sapiens). Kind of series: Inhibition of ER-alpha (unknown origin) transcriptional activity expressed in ER-negative human SKBR3 cells coexpressing ERE assessed as increase in reporter gene activity at <20 uM after 40 hrs relative to control. In kind it is cell-based. Particulars: SK-BR-3. Further details: scale not given: the % may be the effect or the level left. The method, boiled down: as §1

Series [19] has the same target. Kind of series: Competitive inhibition of ER-alpha (unknown origin)-GRIP1 interaction expressed in human HepG2 cells assessed as decrease in reporter gene activity at >50 uM after 40 hrs in presence of estradiol relative to control. In kind it is cell-based. The arrangement: scale not given: the % may be the effect or the level left. The method, boiled down: as §2

Series [20] shares this target. Kind of series: Competitive inhibition of ER-alpha (unknown origin)-GRIP1 interaction expressed in human HepG2 cells assessed as change in reporter gene activity after 40 hrs relative to control. In kind it is cell-based. The arrangement: concentration or dose not given beside the values. The method, boiled down:
as §2

For series [21] the target is unchanged. Nature of the series: Competitive inhibition of ER-alpha (unknown origin)-GRIP1 interaction expressed in human HepG2 cells assessed as decrease in reporter gene activity at less than 20 uM after 40 hrs relative to control. Further details: scale not given: the % may be the effect or the level left.
For series [22] the target is unchanged. Kind of series: Inhibition of ER-alpha (unknown origin) transcriptional activity expressed in ER-negative human SKBR3 cells coexpressing ERE assessed as increase in reporter gene activity at 20 to 50 uM after 40 hrs relative to control. In kind it is cell-based. The note with it: SK-BR-3. Further details: scale not given: the % may be the effect or the level left. The method, boiled down:
as §1

Series [23] has the same target. Nature of the series: Competitive inhibition of ER-alpha (unknown origin)-GRIP1 interaction expressed in human HepG2 cells assessed as decrease in reporter gene activity at >50 uM after 40 hrs relative to control. Type of series: cell-based. The arrangement: scale not given: the % may be the effect or the level left. The method, boiled down:
as §2

For series [24] the target is unchanged. Kind of series: Competitive inhibition of ER-alpha (unknown origin)-GRIP1 interaction expressed in human HepG2 cells assessed as increase in reporter gene activity at <20 uM after 40 hrs relative to control. In kind it is cell-based. Further details: scale not given: the % may be the effect or the level left. The method, boiled down:
as §2

For series [25] the target is unchanged. Kind of series: Competitive inhibition of ER-alpha (unknown origin)-GRIP1 interaction expressed in human HepG2 cells assessed as increase in reporter gene activity at <20 uM after 40 hrs in presence of estradiol relative to control. Type of series: cell-based. The arrangement: scale not given: the % may be the effect or the level left. Put shortly: as §2

As for `CCOC(=O)COc1ccc(-c2ccc(O)c(Cc3ccc(-c4ccccc4)cc3)c2)cc1`, the Activity is under 20% in series [1], over 50% in series [2], under 20% in series [3] and over 50% in series [4].
Turning to `CCOC(=O)COc1ccc(-c2ccc(OCCN(C)C)cc2)cc1CC1CCCCC1`, the Activity in series [5], in series [6], in series [7] and in series [8] was over 50% throughout. This compound also showed an IC50 in series [9] of 12.7 µM.
In the case of `CCOC(=O)COc1ccc(-c2ccc(OCCN(C)C)c(Cc3ccc(-c4ccccc4)cc3)c2)cc1`, in series [10], the IC50 came out at 3.1 µM. In addition, the Activity is over 50% in series [5]; “Toxic” in series [11]; over 50% in series [6]; over 50% in series [7]; “Toxic” in series [12]; over 50% in series [8].
On to `CCOC(=O)COc1ccc(-c2ccc(OCCN(C)C)c(Cc3ccc4ccccc4c3)c2)cc1Cc1ccc2ccccc2c1`, for which the Activity is over 50% in series [13]; “Toxic” in [14]; “Toxic” in series [11]; under 20% in [3]; under 20% in [15]; “Toxic” in series [12]. For the same compound, the results for the Activity in [16] and in series [17] were over 50% and “Toxic”, respectively.
As to `CCOC(=O)COc1ccc(-c2ccc(O)c(CC3CCCCC3)c2)cc1`, the Activity result in [14] was “Toxic”; in [3], under 20%; in series [18], over 50%; in [19] it was over 50%; in series [17], “Toxic”; in [20], under 20%.
With `CCOC(=O)COc1ccc(-c2ccc(OCCN(C)C)c(CC3CCCCC3)c2)cc1`, the Activity is over 50% in [21], under 20% in series [3], under 20% in series [15] and over 50% in [22].
Consider `CCOC(=O)COc1ccc(-c2ccc(OCCN(C)C)c(CC3CCCCC3)c2)cc1CC1CCCCC1`, for which the Activity is over 50% in series [13]; “Toxic” in series [14]; under 20% in series [3]; over 50% in series [19]; “Toxic” in series [17]; under 20% in series [20].
Consider `CCOC(=O)COc1ccc(-c2ccc(OCCN(C)C)cc2)cc1Cc1ccc(-c2ccccc2)cc1`, for which the Activity was under 20% in [1]; over 50% in [23]; “Toxic” in series [11]; under 20% in [3]; under 20% in series [15]; “Toxic” in series [12].
On to `CCOC(=O)COc1ccc(-c2ccc(OCCN(C)C)c(Cc3ccc4ccccc4c3)c2)cc1`, for which the Activity in series [3] is under 20%; in series [18], over 50%; in series [24], over 50%; in [25] it was over 50%.
Take `CCOC(=O)COc1ccc(-c2ccc(OCCN(C)C)cc2)cc1Cc1ccc2ccccc2c1`: the IC50 in series [10] was found to be 3.2 µM. Besides, the Activity in series [5] was over 50%; in [11], “Toxic”; in [6], over 50%; in series [7], over 50%; in series [12] it was “Toxic”; in series [8], over 50%.

For orientation: IC50 means the concentration at which inhibition is half-maximal.
